# ChEMBL document CHEMBL3774321, “Systematic diversification of benzylidene heterocycles yields novel inhibitor scaffolds selective for Dyrk1A, Clk1 and CK2” (Eur J Med Chem, 2016)
# Calls of active or inactive are those of the source. The rule behind the calls is not given here.
# Assays:
# [1] = molecular target: T1, Myosin light chain kinase 2, skeletal/cardiac muscle (Homo sapiens, UniProt Q9H1R3); experiment: Inhibition of full length recombinant human N-terminal GST-tagged MLCK expressed in baculovirus expression system at 5 uM by lantha screen kinase binding assay relative to control
# Procedure, shortened: (§1)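 Binding-displacement format: the compound competes with an Alexa Fluor-conjugated tracer for binding to the kinase ATP site, rather than a peptide phosphorylation read-out.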
# [2] = molecular target: Serine/threonine-protein kinase 26 (Homo sapiens) (UniProt Q9P289); experiment: Inhibition of full length recombinant human GST-tagged MST4 expressed in baculovirus expression system at 5 uM by lantha screen kinase binding assay relative to control
# Chain of Serine/threonine-protein kinase 26 (Homo sapiens) (Q9P289 2-416 limits assumed): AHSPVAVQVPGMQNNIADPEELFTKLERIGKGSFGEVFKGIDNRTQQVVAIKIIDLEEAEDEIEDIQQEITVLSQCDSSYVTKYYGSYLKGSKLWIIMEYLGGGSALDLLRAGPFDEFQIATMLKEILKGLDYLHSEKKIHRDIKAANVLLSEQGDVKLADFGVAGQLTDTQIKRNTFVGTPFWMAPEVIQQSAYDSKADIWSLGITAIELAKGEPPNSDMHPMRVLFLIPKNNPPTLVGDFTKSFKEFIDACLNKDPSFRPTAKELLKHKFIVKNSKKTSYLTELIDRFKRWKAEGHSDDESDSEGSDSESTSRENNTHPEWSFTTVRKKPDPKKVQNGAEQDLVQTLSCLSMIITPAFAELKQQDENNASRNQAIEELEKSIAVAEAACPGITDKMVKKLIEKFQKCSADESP
# [3] = molecular target: cAMP-dependent protein kinase catalytic subunit alpha (Homo sapiens) (UniProt P17612); experiment: Inhibition of recombinant human His-tagged PRKACA expressed in Escherichia coli at 5 uM by lantha screen kinase binding assay relative to control; procedure, shortened: as §1
# [4] = molecular target: Serine/threonine-protein kinase D2 (Homo sapiens) (UniProt Q9BZL6); experiment: Inhibition of full length recombinant human GST-tagged PRKD2 expressed in baculovirus expression system at 5 uM by lantha screen kinase binding assay relative to control
# Chain of Serine/threonine-protein kinase D2 (Homo sapiens) (Q9BZL6 whole entry): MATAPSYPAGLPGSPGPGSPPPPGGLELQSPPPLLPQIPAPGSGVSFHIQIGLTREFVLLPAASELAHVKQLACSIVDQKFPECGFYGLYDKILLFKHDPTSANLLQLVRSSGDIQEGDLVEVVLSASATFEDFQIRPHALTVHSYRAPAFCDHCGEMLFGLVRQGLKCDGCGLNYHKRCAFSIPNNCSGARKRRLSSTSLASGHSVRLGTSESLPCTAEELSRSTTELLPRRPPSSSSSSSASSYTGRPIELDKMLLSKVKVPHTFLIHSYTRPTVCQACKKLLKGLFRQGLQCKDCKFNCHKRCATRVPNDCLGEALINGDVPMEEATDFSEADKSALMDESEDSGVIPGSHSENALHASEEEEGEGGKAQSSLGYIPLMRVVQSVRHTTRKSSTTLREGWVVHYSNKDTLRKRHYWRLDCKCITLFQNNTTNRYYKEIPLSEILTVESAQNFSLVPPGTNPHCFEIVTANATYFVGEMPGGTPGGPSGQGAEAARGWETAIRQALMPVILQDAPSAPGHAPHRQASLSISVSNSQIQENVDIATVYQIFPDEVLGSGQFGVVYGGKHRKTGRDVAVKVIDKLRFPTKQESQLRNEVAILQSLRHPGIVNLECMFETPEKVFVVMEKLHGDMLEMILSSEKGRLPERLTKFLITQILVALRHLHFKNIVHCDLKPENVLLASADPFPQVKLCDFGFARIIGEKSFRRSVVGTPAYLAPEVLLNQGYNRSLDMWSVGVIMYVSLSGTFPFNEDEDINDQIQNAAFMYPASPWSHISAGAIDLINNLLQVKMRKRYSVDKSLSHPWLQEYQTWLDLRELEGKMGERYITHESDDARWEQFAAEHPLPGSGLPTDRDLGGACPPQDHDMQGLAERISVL
# [5] = molecular target: Tyrosine-protein kinase ABL1 (Homo sapiens) (UniProt P00519); experiment: Inhibition of recombinant human His-tagged ABL1 expressed in baculovirus expression system at 5 uM by lantha screen kinase binding assay relative to control; procedure, shortened: as §1
# [6] = molecular target: BDNF/NT-3 growth factors receptor (Homo sapiens) (UniProt Q16620); experiment: Inhibition of recombinant human His-tagged NTRK2 expressed in baculovirus expression system at 5 uM by lantha screen kinase binding assay relative to control; procedure, shortened: as §1
# Chain of BDNF/NT-3 growth factors receptor (Homo sapiens) (Q16620 32-822 limits assumed): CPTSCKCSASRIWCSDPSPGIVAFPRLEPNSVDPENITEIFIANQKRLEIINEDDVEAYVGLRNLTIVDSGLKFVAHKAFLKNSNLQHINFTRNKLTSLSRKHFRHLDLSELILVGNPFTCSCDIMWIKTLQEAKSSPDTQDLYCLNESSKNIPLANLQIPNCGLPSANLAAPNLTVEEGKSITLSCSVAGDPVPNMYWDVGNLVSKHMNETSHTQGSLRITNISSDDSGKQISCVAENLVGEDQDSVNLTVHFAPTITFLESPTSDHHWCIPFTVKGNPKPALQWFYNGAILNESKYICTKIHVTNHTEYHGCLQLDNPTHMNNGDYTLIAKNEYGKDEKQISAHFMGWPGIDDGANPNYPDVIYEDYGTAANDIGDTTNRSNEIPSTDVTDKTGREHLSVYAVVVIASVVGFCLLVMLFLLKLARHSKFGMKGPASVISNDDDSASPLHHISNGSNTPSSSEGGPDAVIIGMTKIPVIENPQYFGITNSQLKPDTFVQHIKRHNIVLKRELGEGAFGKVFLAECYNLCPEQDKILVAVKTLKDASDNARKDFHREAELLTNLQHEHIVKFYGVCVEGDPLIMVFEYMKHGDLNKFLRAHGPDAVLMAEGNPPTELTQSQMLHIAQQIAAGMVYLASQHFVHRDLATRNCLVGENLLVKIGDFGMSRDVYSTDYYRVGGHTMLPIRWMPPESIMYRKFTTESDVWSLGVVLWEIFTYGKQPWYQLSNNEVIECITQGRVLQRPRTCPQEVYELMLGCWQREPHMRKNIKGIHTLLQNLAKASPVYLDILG
# [7] = molecular target: T2, Epidermal growth factor receptor (Homo sapiens, UniProt P00533); experiment: Inhibition of recombinant human GST-tagged EGFR expressed in baculovirus expression system at 5 uM by lantha screen kinase binding assay relative to control; procedure, shortened: as §1
# T2 sequence (P00533 whole entry, canonical isoform): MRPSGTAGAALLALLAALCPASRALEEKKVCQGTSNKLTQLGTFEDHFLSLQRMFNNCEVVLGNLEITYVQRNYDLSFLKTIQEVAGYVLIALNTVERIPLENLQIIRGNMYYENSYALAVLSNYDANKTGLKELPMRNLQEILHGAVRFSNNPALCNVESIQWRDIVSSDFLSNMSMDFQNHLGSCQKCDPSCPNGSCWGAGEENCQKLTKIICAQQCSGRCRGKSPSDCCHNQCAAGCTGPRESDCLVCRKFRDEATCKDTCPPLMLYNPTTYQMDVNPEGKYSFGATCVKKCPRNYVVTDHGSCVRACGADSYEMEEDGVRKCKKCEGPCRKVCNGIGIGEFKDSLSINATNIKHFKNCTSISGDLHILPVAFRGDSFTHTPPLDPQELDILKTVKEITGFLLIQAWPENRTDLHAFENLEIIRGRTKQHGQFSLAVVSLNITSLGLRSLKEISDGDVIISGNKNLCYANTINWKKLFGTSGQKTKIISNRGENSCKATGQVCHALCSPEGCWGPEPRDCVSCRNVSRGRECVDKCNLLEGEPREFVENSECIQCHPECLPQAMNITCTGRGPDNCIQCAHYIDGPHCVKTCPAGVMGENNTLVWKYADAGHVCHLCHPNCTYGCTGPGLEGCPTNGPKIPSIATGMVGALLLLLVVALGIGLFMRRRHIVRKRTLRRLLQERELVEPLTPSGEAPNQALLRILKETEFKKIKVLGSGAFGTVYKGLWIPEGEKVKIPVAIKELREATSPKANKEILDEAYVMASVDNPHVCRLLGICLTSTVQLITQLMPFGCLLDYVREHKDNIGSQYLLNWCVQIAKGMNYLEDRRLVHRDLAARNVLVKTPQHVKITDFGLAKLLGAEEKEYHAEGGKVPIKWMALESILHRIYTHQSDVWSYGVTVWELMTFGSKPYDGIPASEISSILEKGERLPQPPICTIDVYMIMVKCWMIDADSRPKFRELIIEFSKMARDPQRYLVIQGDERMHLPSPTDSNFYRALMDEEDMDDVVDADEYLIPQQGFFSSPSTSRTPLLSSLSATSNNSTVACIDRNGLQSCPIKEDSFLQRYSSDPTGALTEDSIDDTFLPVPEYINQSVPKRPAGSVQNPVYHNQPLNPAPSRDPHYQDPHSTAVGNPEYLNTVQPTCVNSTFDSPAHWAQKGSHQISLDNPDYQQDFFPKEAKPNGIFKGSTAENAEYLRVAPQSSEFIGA
# [8] = molecular target: Casein kinase I isoform delta (Homo sapiens) (UniProt P48730); experiment: Inhibition of full length recombinant human GST-tagged CSNK1D expressed in baculovirus expression system at 5 uM by lantha screen kinase binding assay relative to control
# [9] = molecular target: Dual specificity protein kinase CLK3 (Homo sapiens, UniProt P49761); experiment: Inhibition of recombinant human GST-tagged CLK3 expressed in baculovirus expression system at 5 uM by lantha screen kinase binding assay relative to control; procedure, shortened: as §1
# [10] = molecular target: T3, Cyclin-dependent kinase 5/CDK5 activator 1 (Homo sapiens) (UniProt Q00535+Q15078); experiment: Inhibition of full length recombinant human GST-tagged, His-tagged CDK5/p25 expressed in baculovirus expression system at 5 uM by lantha screen kinase binding assay
# T3 sequence (Q00535 whole entry): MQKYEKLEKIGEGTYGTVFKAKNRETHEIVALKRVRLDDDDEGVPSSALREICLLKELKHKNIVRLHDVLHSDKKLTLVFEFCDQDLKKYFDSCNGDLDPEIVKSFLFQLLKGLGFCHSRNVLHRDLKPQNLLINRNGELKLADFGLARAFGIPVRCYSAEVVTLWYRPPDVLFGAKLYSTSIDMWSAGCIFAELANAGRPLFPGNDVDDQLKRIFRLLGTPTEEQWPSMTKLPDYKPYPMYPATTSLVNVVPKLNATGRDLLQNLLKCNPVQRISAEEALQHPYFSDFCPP
# T3 sequence (Q15078 99-307 partner limits assumed): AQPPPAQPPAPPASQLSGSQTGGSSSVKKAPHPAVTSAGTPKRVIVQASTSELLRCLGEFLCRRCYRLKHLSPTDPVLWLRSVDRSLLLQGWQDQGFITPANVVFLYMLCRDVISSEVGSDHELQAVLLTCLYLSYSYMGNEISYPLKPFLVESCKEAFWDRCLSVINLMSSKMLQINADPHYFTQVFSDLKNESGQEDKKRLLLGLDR
# [11] = molecular target: Homeodomain-interacting protein kinase 1 (Homo sapiens) (UniProt Q86Z02); experiment: Inhibition of recombinant human N-terminal GST-tagged HIPK1 expressed in baculovirus expression system at 5 uM by lantha screen kinase binding assay relative to control; procedure, shortened: as §1
# Chain of Homeodomain-interacting protein kinase 1 (Homo sapiens) (Q86Z02 whole entry, looked up): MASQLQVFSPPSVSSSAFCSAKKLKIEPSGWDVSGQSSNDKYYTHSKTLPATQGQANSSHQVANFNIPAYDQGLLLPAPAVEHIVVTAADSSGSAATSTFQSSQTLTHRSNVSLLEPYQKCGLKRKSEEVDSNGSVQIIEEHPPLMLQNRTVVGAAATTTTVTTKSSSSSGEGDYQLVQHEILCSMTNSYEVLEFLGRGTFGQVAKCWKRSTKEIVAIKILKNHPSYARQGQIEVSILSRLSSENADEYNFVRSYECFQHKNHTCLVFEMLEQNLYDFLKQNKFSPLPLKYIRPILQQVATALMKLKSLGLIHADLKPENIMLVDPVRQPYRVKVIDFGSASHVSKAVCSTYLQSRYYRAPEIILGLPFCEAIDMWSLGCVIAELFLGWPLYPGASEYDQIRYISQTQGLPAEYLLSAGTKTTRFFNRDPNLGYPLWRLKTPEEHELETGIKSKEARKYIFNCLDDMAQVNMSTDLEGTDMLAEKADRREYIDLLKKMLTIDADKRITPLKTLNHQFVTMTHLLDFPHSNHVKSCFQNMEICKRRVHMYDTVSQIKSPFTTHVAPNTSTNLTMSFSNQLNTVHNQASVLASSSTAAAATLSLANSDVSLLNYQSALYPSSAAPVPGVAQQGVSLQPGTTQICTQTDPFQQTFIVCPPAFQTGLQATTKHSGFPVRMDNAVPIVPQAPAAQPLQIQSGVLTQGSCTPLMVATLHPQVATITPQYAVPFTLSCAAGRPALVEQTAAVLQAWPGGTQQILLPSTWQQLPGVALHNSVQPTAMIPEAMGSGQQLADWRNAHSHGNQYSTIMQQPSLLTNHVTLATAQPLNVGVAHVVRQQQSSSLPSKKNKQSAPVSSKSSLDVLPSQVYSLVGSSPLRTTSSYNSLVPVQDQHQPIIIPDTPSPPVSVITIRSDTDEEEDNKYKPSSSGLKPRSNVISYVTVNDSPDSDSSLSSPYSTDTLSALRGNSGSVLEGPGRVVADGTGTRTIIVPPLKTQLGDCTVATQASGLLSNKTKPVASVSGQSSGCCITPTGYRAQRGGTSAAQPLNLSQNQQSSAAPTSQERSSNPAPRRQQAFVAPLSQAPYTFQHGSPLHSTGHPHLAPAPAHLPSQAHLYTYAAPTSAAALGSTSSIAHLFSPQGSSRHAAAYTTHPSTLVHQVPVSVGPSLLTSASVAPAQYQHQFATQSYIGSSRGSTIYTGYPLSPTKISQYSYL
# [12] = molecular target: Serine/threonine-protein kinase pim-2 (Homo sapiens) (UniProt Q9P1W9); experiment: Inhibition of full length recombinant human GST-tagged PIM2 expressed in baculovirus expression system at 5 uM by lantha screen kinase binding assay relative to control
# [13] = molecular target: Calcium/calmodulin-dependent protein kinase type II subunit alpha (Homo sapiens) (UniProt Q9UQM7); experiment: Inhibition of full length recombinant human His-tagged CAMK2A expressed in baculovirus expression system at 5 uM by lantha screen kinase binding assay relative to control
# [14] = system: HEK293; experiment: Cytotoxicity against HEK293 cells up to 20 uM; assay type: cell-based; conditions: human
# [15] = molecular target: Myosin light chain kinase, smooth muscle (Homo sapiens) (UniProt Q15746); experiment: Inhibition of recombinant human GST-tagged MYLK expressed in baculovirus expression system at 1 uM by lantha screen kinase binding assay relative to control; procedure, shortened: as §1
# [16] = molecular target: T1, Myosin light chain kinase 2, skeletal/cardiac muscle; experiment: Inhibition of full length recombinant human N-terminal GST-tagged skeletal MYLK2 expressed in baculovirus expression system at 1 uM by lantha screen kinase binding assay relative to control; procedure, shortened: as §1
# [17] = molecular target: Serine/threonine-protein kinase 26 (Homo sapiens) (UniProt Q9P289); experiment: Inhibition of full length recombinant human GST-tagged MST4 expressed in baculovirus expression system at 1 uM by lantha screen kinase binding assay relative to control
# [18] = molecular target: Serine/threonine-protein kinase D2 (Homo sapiens) (UniProt Q9BZL6); experiment: Inhibition of full length recombinant human GST-tagged PRKD2 expressed in baculovirus expression system at 1 uM by lantha screen kinase binding assay relative to control
# [19] = molecular target: BDNF/NT-3 growth factors receptor (Homo sapiens) (UniProt Q16620); experiment: Inhibition of recombinant human His-tagged NTRK2 expressed in baculovirus expression system at 1 uM by lantha screen kinase binding assay relative to control; procedure, shortened: as §1
# [20] = molecular target: T2, Epidermal growth factor receptor; experiment: Inhibition of recombinant human GST-tagged EGFR expressed in baculovirus expression system at 1 uM by lantha screen kinase binding assay relative to control; procedure, shortened: as §1
# [21] = molecular target: Proto-oncogene tyrosine-protein kinase ROS (Homo sapiens) (UniProt P08922); experiment: Inhibition of recombinant human GST-tagged ROS1 expressed in baculovirus expression system at 1 uM by lantha screen kinase binding assay relative to control; procedure, shortened: as §1
# [22] = molecular target: Casein kinase I isoform epsilon (Homo sapiens) (UniProt P49674); experiment: Inhibition of full length recombinant human His-tagged CSNK1E expressed in baculovirus expression system at 1 uM by lantha screen kinase binding assay relative to control
# [23] = molecular target: Casein kinase I isoform gamma-2 (Homo sapiens) (UniProt P78368); experiment: Inhibition of full length recombinant human His-tagged CSNK1G2 expressed in baculovirus expression system at 1 uM by lantha screen kinase binding assay relative to control
# [24] = molecular target: Serine/threonine-protein kinase 17A (Homo sapiens) (UniProt Q9UEE5); experiment: Inhibition of STK17A (unknown origin) at 1 uM relative to control
# [25] = molecular target: Serine/threonine-protein kinase 17A (Homo sapiens, UniProt Q9UEE5); experiment: Inhibition of STK17A (unknown origin)
# [26] = molecular target: Dual specificity protein kinase CLK2 (Homo sapiens) (UniProt P49760); experiment: Inhibition of recombinant human GST-tagged CLK2 expressed in baculovirus expression system at 1 uM by lantha screen kinase binding assay relative to control; procedure, shortened: as §1
# [27] = molecular target: T3, Cyclin-dependent kinase 5/CDK5 activator 1 (Homo sapiens); experiment: Inhibition of full length recombinant human GST-tagged, His-tagged CDK5/p25 expressed in baculovirus expression system at 1 uM by lantha screen kinase binding assay
# [28] = molecular target: Dual specificity tyrosine-phosphorylation-regulated kinase 3 (Homo sapiens) (UniProt O43781); experiment: Inhibition of full length recombinant human GST-tagged DYRK3 expressed in baculovirus expression system at 1 uM by lantha screen kinase binding assay relative to control
# [29] = molecular target: Dual specificity tyrosine-phosphorylation-regulated kinase 4 (Homo sapiens) (UniProt Q9NR20); experiment: Inhibition of full length recombinant human GST-tagged DYRK4 expressed in baculovirus expression system at 1 uM by lantha screen kinase binding assay relative to control
# [30] = molecular target: Homeodomain-interacting protein kinase 1 (Homo sapiens) (UniProt Q86Z02); experiment: Inhibition of recombinant human N-terminal GST-tagged HIPK1 expressed in baculovirus expression system at 1 uM by lantha screen kinase binding assay relative to control; procedure, shortened: as §1
# [31] = molecular target: Mitogen-activated protein kinase 8 (Homo sapiens) (UniProt P45983); experiment: Inhibition of full length recombinant human His-tagged MAPK8 expressed in baculovirus expression system at 1 uM by lantha screen kinase binding assay relative to control; procedure, shortened: as §1
# [32] = molecular target: Serine/threonine-protein kinase 17A (Homo sapiens) (UniProt Q9UEE5); experiment: Inhibition of STK17A (unknown origin) at 5 uM relative to control
smiles,measurement,setting,value
O=C1NC(=S)S/C1=C\c1ccc2ncsc2c1,inhibition,[1],12%
same,inhibition,[2],inactive
same,inhibition,[3],inactive
same,inhibition,[4],inactive
same,inhibition,[5],6%
same,inhibition,[6],inactive
same,inhibition,[7],inactive
same,inhibition,[8],inactive
same,inhibition,[9],44%
same,inhibition,[10],inactive
same,inhibition,[11],inactive
same,inhibition,[12],inactive
same,inhibition,[13],inactive
O=C1OCC/C1=C\c1ccc2ncsc2c1,Activity,[14],Non-toxic
O=C1NC(=S)S/C1=C\c1ccc2ncccc2c1,inhibition,[15],48%
same,inhibition,[16],35%
same,inhibition,[17],inactive
same,inhibition,[18],19%
same,inhibition,[19],3%
same,inhibition,[20],inactive
same,inhibition,[21],5%
same,inhibition,[22],1%
same,inhibition,[23],43%
same,inhibition,[24],97%
same,IC50,[25],12.8 nM
same,inhibition,[26],80%
same,inhibition,[27],inactive
same,inhibition,[28],84%
same,inhibition,[29],39%
same,inhibition,[30],33%
same,inhibition,[31],7%
CC1C/C(=C\c2ccc3c(c2)CCO3)C(=O)O1 (configuration not stated),inhibition,[32],28%
